18 compounds from paper PMC7856040 (ChemMedChem, 2020) can be followed below.

Test [1] deals with first instar (Liverpool, LVP) Ae. aegypti. Nature of the test: larvae toxicity screen, small molecules added to the rearing water. The settings on record: for mortality at 48 h compared to VU854: 100 μM, first instar LVP larvae, one-way ANOVA, Dunnett's test; for mortality at 100 µM: Aedes aegypti, 48 h, read-out: mortality at 48 h. In kind it is in vivo.
The target of test [2] is AeKir (Aedes aegypti, UniProt L0EQS9). In words: fluorescence-based in vitro thallium. In kind it is cell-based. The settings on record: HEK293. In a few lines:
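Fluorescence thallium-flux read-out in HEK293 cells expressing AeKir under tetracycline induction. Signals normalized to baseline Tl+ flux in the same line left uninduced by tetracycline. IC50 is the mean ± SEM of at least three independent experiments. Percent inhibition is taken at the highest concentration tested.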

In test [3] the test system is first instar (LVP or PR) Ae. aegypti. Nature of the test: larval toxicity concentration response curve. In kind it is in vivo.

By mortality is commonly meant the share of the test organisms that died. For orientation: inhibition means the change of the read-out against control, counted positive when it falls. As to `O=[N+]([O-])c1ccc(N2CCN(S(=O)(=O)c3ccc(F)cc3)CC2)cc1F` [Compound 8, 1-(3-fluoro-4-nitrophenyl)-4-((4-fluorophenyl)sulfonyl)piperazine], in test [1], the “mortality at 48 h compared to VU854” value is listed as “significantly greater mortality” and the mortality at 100 µM was determined as 100%. Also, the inhibition at 30000 µM in test [2] was 100%. Further, the “times more potent against the LVP strain (versus PR)” value in test [3] (CRC, 48 h) is reported as ~ 2 times.
For the compound `O=[N+]([O-])c1ccc(N2CCN(S(=O)(=O)c3ccc(F)cc3)CC2)cc1NCc1ccco1` [Compound 9a, 5-(4-((4-fluorophenyl)sulfonyl)piperazin-1-yl)-N-(furan-2-ylmethyl)-2-nitroaniline], in test [2], the inhibition at 30000 µM came out at 96%.
On the same count and under the same terms, as for `Cc1cc(CNc2cc(N3CCN(S(=O)(=O)c4ccc(F)cc4)CC3)ccc2[N+](=O)[O-])no1` [Compound 9f, 5-(4-((4-fluorophenyl)sulfonyl)piperazin-1-yl)-N-((5-methylisoxazol-3-yl)methyl)-2-nitroaniline], the figure is 109%; as for `Cc1nnc(CNc2cc(N3CCN(S(=O)(=O)c4ccc(F)cc4)CC3)ccc2[N+](=O)[O-])o1` [Compound 9g, 5-(4-((4-fluorophenyl)sulfonyl)piperazin-1-yl)-N-((5-methyl-1,3,4-oxadiazol-2-yl)methyl)-2-nitroaniline], 110%; as for `O=[N+]([O-])c1ccc(N2CCN(S(=O)(=O)c3ccc(F)cc3)CC2)cc1NCc1nccs1` [Compound 9h, 5-(4-((4-fluorophenyl)sulfonyl)piperazin-1-yl)-2-nitro-N-(thiazol-2-ylmethyl)aniline], 97%.
As to `CC(Nc1cc(N2CCN(S(=O)(=O)c3ccc(F)cc3)CC2)ccc1[N+](=O)[O-])c1nccs1` (stereo not shown) [Compound 9i, 5-(4-((4-fluorophenyl)sulfonyl)piperazin-1-yl)-2-nitro-N-(1-(thiazol-2-yl)ethyl)aniline], in test [2], the inhibition at 30000 µM stood at 107%.
Turning to `Cc1ncc(CNc2cc(N3CCN(S(=O)(=O)c4ccc(F)cc4)CC3)ccc2[N+](=O)[O-])s1` [Compound 9j, 5-(4-((4-fluorophenyl)sulfonyl)piperazin-1-yl)-N-((2-methylthiazol-5-yl)methyl)-2-nitroaniline], in test [2], the inhibition at 30000 µM came to 111%.
Same read-out and setting: next, `O=[N+]([O-])c1ccc(N2CCN(S(=O)(=O)c3ccc(F)cc3)CC2)cc1NCc1ncco1` [Compound 9k, 5-(4-((4-fluorophenyl)sulfonyl)piperazin-1-yl)-2-nitro-N-(oxazol-2-ylmethyl)aniline]: 98%; `CC(Nc1cc(N2CCN(S(=O)(=O)c3ccc(F)cc3)CC2)ccc1[N+](=O)[O-])c1ncco1` (stereo not shown) [Compound 9l, 5-(4-((4-fluorophenyl)sulfonyl)piperazin-1-yl)-2-nitro-N-(1-(oxazol-2-yl)ethyl)aniline]: 109%.
As for `O=[N+]([O-])c1ccc(N2CCN(S(=O)(=O)c3ccc(F)cc3)CC2)cc1NCc1cnco1` [Compound 9m, 5-(4-((4-fluorophenyl)sulfonyl)piperazin-1-yl)-2-nitro-N-(oxazol-5-ylmethyl)aniline], the inhibition at 30000 µM in test [2] worked out at 99%.
`Cc1cnc(CNc2cc(N3CCN(S(=O)(=O)c4ccc(F)cc4)CC3)ccc2[N+](=O)[O-])o1` [Compound 9n, 5-(4-((4-fluorophenyl)sulfonyl)piperazin-1-yl)-N-((5-methyloxazol-2-yl)methyl)-2-nitroaniline]: the “mortality at 48 h compared to VU854” value in test [1] was “similarly efficacious as VU854”. In test [2], the inhibition at 30000 µM was found to be 100%.
For the compound `Cc1ncc(CNc2cc(N3CCN(S(=O)(=O)c4ccc(F)cc4)CC3)ccc2[N+](=O)[O-])o1` [Compound 9o, 5-(4-((4-fluorophenyl)sulfonyl)piperazin-1-yl)-N-((2-methyloxazol-5-yl)methyl)-2-nitroaniline], in test [2], the inhibition at 30000 µM came to 106%.
In the case of `O=[N+]([O-])c1ccc(N2CCN(S(=O)(=O)c3ccc(F)cc3)CC2)cc1NCc1ncon1` [Compound 9p, N-((1,2,4-oxadiazol-3-yl)methyl)-5-(4-((4-fluorophenyl)sulfonyl)piperazin-1-yl)-2-nitroaniline], in test [1], the “mortality at 48 h compared to VU854” value is “significantly greater mortality”. Besides, the mortality at 100 µM in test [1] was 99%; in test [3] (Aedes aegypti, 48 h, read-out: maximal mortality within 48 h) it was approximately 50%. Also, in test [2], the inhibition at 30000 µM was found to be 109%. Also, the “pathology observed in treated larvae” value in test [3] (contiguous trail of excrement from midgut beyond the rectum) is “constipation or excretory failure”.
Regarding `Cc1nc(CNc2cc(N3CCN(S(=O)(=O)c4ccc(F)cc4)CC3)ccc2[N+](=O)[O-])no1` [Compound 9q, 5-(4-((4-fluorophenyl)sulfonyl)piperazin-1-yl)-N-((5-methyl-1,2,4-oxadiazol-3-yl)methyl)-2-nitroaniline], the “mortality at 48 h compared to VU854” value in test [1] is recorded as “similarly efficacious as VU854”. The inhibition at 30000 µM in test [2] stood at 109%.
As for `O=[N+]([O-])c1ccc(N2CCN(S(=O)(=O)c3ccc(F)cc3)CC2)cc1NCc1ccon1` [Compound 9r, 5-(4-((4-fluorophenyl)sulfonyl)piperazin-1-yl)-N-(isoxazol-3-ylmethyl)-2-nitroaniline], in test [2], the inhibition at 30000 µM came to 99%.
In the case of `Cc1nnc(CNc2cc(N3CCN(S(=O)(=O)c4ccc(F)cc4)CC3)ccc2[N+](=O)[O-])s1` [Compound 9s, 5-(4-((4-fluorophenyl)sulfonyl)piperazin-1-yl)-N-((5-methyl-1,3,4-thiadiazol-2-yl)methyl)-2-nitroaniline], the “mortality at 48 h compared to VU854” value in test [1] is “similarly efficacious as VU854”. Besides, the inhibition at 30000 µM in test [2] amounted to 61%.
As for `O=[N+]([O-])c1ccc(N2CCN(S(=O)(=O)c3ccc(F)cc3)CC2)cc1NCc1cc2ccccc2o1` [Compound 9t, N-(benzofuran-2-ylmethyl)-5-(4-((4-fluorophenyl)sulfonyl)piperazin-1-yl)-2-nitroaniline], in test [2], the inhibition at 30000 µM was determined as 10%.
Same read-out and setting: as for `O=[N+]([O-])c1ccc(N2CCN(S(=O)(=O)c3ccc(F)cc3)CC2)cc1NCc1nc2ccccc2o1` [Compound 9u, N-(benzo[d]oxazol-2-ylmethyl)-5-(4-((4-fluorophenyl)sulfonyl)piperazin-1-yl)-2-nitroaniline], the figure is 29%.
